Like-named read-outs stand apart in the source and are kept apart here.
Columns and labels:
[1] = Ribociclib protein binding in mouse plasma; type: in vitro ADME; details: CD1, mouse
Method in brief: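 The test compound was spiked into CD1 mouse plasma (sodium heparin) at final 500, 1000, 2500 and 5000 ng/ml. Spiked plasma was ultrafiltered through a 10 kDa cut-off device by centrifugation for 30 min at 3600 rpm, 37°C, and the filtrate was stored at −80°C. Fraction unbound was calculated as the filtrate concentration divided by the total plasma concentration.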

[2] = type: in vivo, CD1 nude mice
Method in brief: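 Female CD1 nude mice (n=9) bearing cortical SJ-DIPGx7 allografts received a single oral 100 mg/kg dose (10 mg/ml in 0.5% methyl cellulose). Sampling used a population design with multiple samples per mouse up to 24 h: retro-orbital bleeds and terminal cardiac puncture, into heparin. Plasma was assayed by LC-MS/MS. A one-compartment model with an oral dosing compartment was fitted by nonlinear mixed-effects modelling (NONMEM).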

[3] = cited from earlier work
[4] = Cerebral microdialysis study in non-tumor bearing mice; type: in vivo, CD1 nude mice; details: 100 mg/kg oral
Method in brief: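 After a single oral 100 mg/kg dose, brain ECF was microdialysed with Ringer's after at least 1 h probe equilibration. Plasma was sampled at 0.08, 1.5 and 7 h (some at 24 h). ECF was corrected by in vitro probe recovery at 1 μg/mL, 37°C, 0.5 μL/min. A one-compartment plus ECF compartment model was fitted in NONMEM with plasma parameters fixed.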

CDK-cyclin D1 = details: read-out: IC50 for CDK-cyclin D1; no reference given; cited from earlier work
[5] = Cerebral microdialysis study in mice bearing SJ-DIPGx7; type: in vivo, CD1 nude mice; details: glioma mice, 100 mg/kg oral
Method in brief: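 Female CD1 nude mice with cortical allografts of 1·10^6 SJ-DIPGx7 cells (n=16); a guide cannula was implanted stereotactically into the cortex. After a single oral 100 mg/kg dose, tumor ECF was microdialysed with Ringer's after at least 1 h probe equilibration, and plasma was sampled at 0.08, 1.5 and 7 h (some at 24 h). ECF values were corrected by per-probe in vitro recovery. Data were fitted in NONMEM with plasma parameters and V3 fixed.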

[6] = CF1 mice, 5 minutes after injection, cited from earlier work
[7] = in vivo, po, 30 mg/kg, cited from earlier work
[8] = adults at the recommended dose; cited from earlier work
[9] = Full-plasma PK study, glioma mice, 100 mg/kg oral

With CN(C)C(=O)c1cc2cnc(Nc3ccc(N4CCNCC4)cn3)nc2n1C1CCCC1 [ribociclib, Ribociclib] the fraction unbound at 30 min [1] was 0.23, the half-life ([2]; CD1 nude, mouse, plasma, po, 100 mg/kg) was 280 ± 38.4 min and the “θCL Clearance, Estimate (%RSE)” value [2, 9] was 2.78 (1.8) L/hr/kg. For the same compound, the “θKa First-order absorption constant, Estimate (%RSE)” value [2, 9] was 2.75 (5.26) 1/hr, the “θVc Volume of central compartment, Estimate (%RSE)” value [2, 9] was 18.6 (3.87) L/kg and the fraction unbound ([3]; assumed value for phase I comparison) was 0.30. The “unbound AUC” value ([3]; phase I study, assuming a fraction unbound of 0.30) was ~ 6000 ng/ml*hr, the “θCL23 Influx clearance from plasma to ECF compartment, Estimate (%RSE)” value [4] was 0.124 (26.8) L/hr/kg and the “θCL32 Efflux clearance from ECF to plasma compartment, Estimate (%RSE)” value [4] was 7.78 (8.81) L/hr/kg. The AUC(0-t) ([4]; CD1 nude, mouse, brain ECF, po, 100 mg/kg, Brain/tumor ECF AUC0–24h, n=12, brain ECF) was 736 ± 610 ng·h/mL, the IC50 (CDK-cyclin D1) was 10 nM and the AUC(0-t) ([5]; CD1 nude, mouse, tumor ECF, po, 100 mg/kg, Brain/tumor ECF AUC0–24h, n=16, tumor ECF) was 433 ± 451 ng·h/mL. The “θCL23 Influx clearance from plasma to ECF compartment, Estimate (%RSE)” value [5] was 0.000000838 (24) L/hr/kg and the “θCL32 Efflux clearance from ECF to plasma compartment, Estimate (%RSE)” value [5] was 0.0000808 (11.5) L/hr/kg.
For CC(=O)c1c(C)c2cnc(Nc3ccc(N4CCNCC4)cn3)nc2n(C2CCCC2)c1=O [palbociclib], the “Kp,uu” value [6] is given as 0.01 ± 0.003 and the “Kp,brain” value ([6]; dose 0.5 μmole/kg) is given as 0.13 ± 0.04.
For CCN1CCN(Cc2ccc(Nc3ncc(F)c(-c4cc(F)c5nc(C)n(C(C)C)c5c4)n3)nc2)CC1 [abemaciclib], the “Kp,brain” value ([7]; 24 h) is given as 0.21 ± 0.04, the “Kp,uu” value ([7]; 24 h) is given as 0.03 ± 0.01 and the “plasma AUC” value [7] is given as 69,300 ng/ml*hr. The “plasma AUC” value [8] was 5520 ng·h/mL.
